Tests used:
U-251 = experiment: Antitumor activity against human U251 cells after 48 hrs; type: functional; settings: U-251, 48 h
Summary of the method: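 NCI 60 human tumour cell line screen; 48 h continuous drug exposure. Compounds tested as tri(methanesulfonate) salts, soluble in water and dilute buffers. Dilute solutions are light-sensitive and adsorb to glass or quartz.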

LOX IMVI = experiment: Antitumor activity against human LOX IMVI cells after 48 hrs; type: functional
Summary of the method: (§1)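 Tested in the NCI 60 human tumour cell line screen, with continuous drug exposure for 48 h. Values include LC50 derived from the screen.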

Malme-3M = experiment: Antitumor activity against human MALME-3M cells after 48 hrs; type: functional; summary of the method: as §1
OVCAR-3 = experiment: Antitumor activity against human OVCAR-3 cells after 48 hrs; type: functional; settings: OVCAR-3, 48 h; summary of the method: as §1
HCT-116 [1] = experiment: Growth inhibition of human HCT116 cells after 5 days by MTT assay; type: functional; settings: HCT-116, 120 h
Summary of the method: (§2)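 MTT assay after 5 day continuous exposure. GI50, TGI and LC50 calculated from the MTT data. Means ± SD of at least three independent experiments; coefficients of variation 10-20%. Compounds used as tri(methanesulfonate) salts.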

[2] = Growth inhibition of human Hep3B cells after 5 days by MTT assay; type: functional, Hep 3B2; settings: 120 h; summary of the method: as §2
COLO 205 = experiment: Antitumor activity against human Colo205 cells expressing mutated p53; type: functional, cell-based
Summary of the method: (§3)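 Compounds tested as tri(methanesulfonate) salts, soluble in water and dilute buffers. Human tumour cells carrying wild-type or mutated p53 were exposed for 5 days, and viability was read by MTT assay. GI50, TGI and LC50 were calculated from the MTT data. Values are means ± SD of at least three independent experiments, with coefficients of variation of 10–20%.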

HT-29 = experiment: Antitumor activity against HT29 cells expressing mutated p53; type: functional, cell-based; settings: Homo sapiens; summary of the method: as §3
ASPC1 = experiment: Antitumor activity against p53 null human ASPC1 cells; type: functional, cell-based
[3] = Antitumor activity against human 10.05 cells expressing mutated p53; type: functional, cell-based; summary of the method: as §3
HCT-116 [4] = experiment: Cell cycle arrest in HCT116 cells assessed as accumulation at Sub G1 phase at 50 nM after 72 hrs; type: functional, Homo sapiens
Summary of the method: (§4)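 HCT116 cells exposed to 50 nM drug for 72 h, then cell-cycle distribution analysed. Sub-G1, G1, S and G2/M fractions reported as percent of cells, with untreated control cells for comparison.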

HCT-116 [5] = experiment: Cell cycle arrest in HCT116 cells assessed as accumulation at G1 phase at 50 nM after 72 hrs; type: functional, Homo sapiens; summary of the method: as §4
HCT-116 [6] = experiment: Cell cycle arrest in HCT116 cells assessed as accumulation at S phase at 50 nM after 72 hrs; type: functional, Homo sapiens; summary of the method: as §4
[7] = Plasma clearance in CD2F1 mouse at 20 mg/kg, iv; type: ADME, organism-based; design: dose 20 mg/kg, route intravenous
Summary of the method: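 Pilot pharmacokinetics in CD2F1 mice after i.v. injection. Total plasma clearance derived from plasma concentration data.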

[8] = Drug level in NCR nu/nu mouse plasma at 20 mg/kg, iv after 8 hrs; type: ADME, organism-based; design: dose 20 mg/kg, route intravenous
Summary of the method: (§5)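 Single i.v. dose of 20 mg/kg to ncr nu/nu mice and an F344 rat. Plasma concentrations followed over time and fitted by nonlinear regression to give distribution and elimination phases, AUC and apparent volumes of distribution. Detection limit 50 nM.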

[9] = Drug level in F344 rat plasma at 20 mg/kg, iv after 4 hrs; type: ADME, organism-based; design: dose 20 mg/kg, route intravenous; summary of the method: as §5
[10] = Apparent volume of distribution in F344 rat at 20 mg/kg, iv; type: ADME, organism-based; design: dose 20 mg/kg, route intravenous; settings: in vivo; summary of the method: as §5
HCT-116 [11] = experiment: Inhibition of tumor growth in HCT116 cells xenografted in nu/nu mouse; type: functional, Homo sapiens
Summary of the method: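 HCT116 xenografts in mice; compound given i.v. on a Q3Dx4 schedule, starting when tumours reached 62 mm3. Tumour growth inhibition measured.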

MIA PaCa-2 = experiment: Inhibition of tumor growth in PaCa2 cells xenografted nu/nu mouse at 15 mg/kg; type: functional, Homo sapiens
Summary of the method: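 PaCa-2 tumour fragments implanted on the flank of nu/nu mice, 10 per group. Intraperitoneal treatment, Q3Dx4, started 12 days post-inoculation at 80 mm3 tumour volume. Tumour growth inhibition measured.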

CCRF-CEM = experiment: Antitumor activity against human CCRF-CEM cells after 48 hrs; type: functional; summary of the method: as §1
EKVX = experiment: Antitumor activity against human EKVX cells after 48 hrs; type: functional; summary of the method: as §1
[12] = Antitumor activity against human NCI-H322 cells after 48 hrs; type: functional; settings: NCI-H322, 48 h; summary of the method: as §1
SF-295 = experiment: Antitumor activity against human SF295 cells after 48 hrs; type: functional; settings: SF-295, 48 h; summary of the method: as §1
SNB-19 = experiment: Antitumor activity against human SNB19 cells after 48 hrs; type: functional; settings: SNB-19, 48 h; summary of the method: as §1
OVCAR-4 = experiment: Antitumor activity against human OVCAR4 cells after 48 hrs; type: functional; settings: OVCAR-4, 48 h; summary of the method: as §1
786-0 = experiment: Antitumor activity against human 786-0 cells after 48 hrs; type: functional; settings: 786-0, 48 h; summary of the method: as §1
A498 = experiment: Antitumor activity against human A498 cells after 48 hrs; type: functional; settings: A498, 48 h; summary of the method: as §1
ACHN = experiment: Antitumor activity against human ACHN cells after 48 hrs; type: functional; summary of the method: as §1
CAKI-1 = experiment: Antitumor activity against human CAKI-1 cells after 48 hrs; type: functional; settings: CAKI-1, 48 h; summary of the method: as §1
SN12C = experiment: Antitumor activity against human SN12C cells after 48 hrs; type: functional; summary of the method: as §1
PC-3 = experiment: Antitumor activity against human PC3 cells after 48 hrs; type: functional; settings: PC-3, 48 h; summary of the method: as §1
DU-145 = experiment: Antitumor activity against human DU145 cells after 48 hrs; type: functional; settings: DU-145, 48 h; summary of the method: as §1
MCF7 = experiment: Antitumor activity against human MCF7 cells after 48 hrs; type: functional; settings: MCF7, 48 h; summary of the method: as §1
BT-549 = experiment: Antitumor activity against human BT549 cells after 48 hrs; type: functional; settings: BT-549, 48 h; summary of the method: as §1
[13] = read-out: Log LC50 (the source's name) (converted)

With COc1ccc2c(c1)c(=O)c1c(NCCCN3CCN(CCCN4C(=O)c5cccc6cc([N+](=O)[O-])cc(c56)C4=O)CC3)ccc3ncn2c31.CS(=O)(=O)O the GI50 (U-251) was 2.19 nM, the CC50 (U-251; [13]) was > 1000 nM and the TGI (U-251; read-out: Log TGI (converted)) was > 1000 nM. For the same compound, the GI50 (LOX IMVI) was 1.86 nM, the CC50 (LOX IMVI; [13]) was > 1000 nM and the TGI (LOX IMVI; read-out: Log TGI (converted)) was 77.6 nM. The GI50 (Malme-3M) was 6.03 nM, the CC50 (Malme-3M; [13]) was > 1000 nM and the TGI (Malme-3M; read-out: Log TGI (converted)) was 95.5 nM. For the same compound, the GI50 (OVCAR-3) was 50.1 nM, the CC50 (OVCAR-3; [13]) was > 1000 nM and the TGI (OVCAR-3; read-out: Log TGI (converted)) was > 1000 nM. It also gave a GI50 (HCT-116 [1]) of 1 nM, an LC50 (HCT-116 [1]) of 30 nM and a GI50 [2] of 2.5 nM. The CC50 ([2]; read-out: LC50 (the source's name)) was 50 nM, the IC50 (COLO 205) was 80 nM and the IC50 (HT-29) was 80 nM. It also gave an IC50 (ASPC1) of 70 nM, an IC50 [3] of 90 nM and an Activity (HCT-116 [4]) of 48%. For the same compound, the Activity (HCT-116 [5]) was 22.6%, the Activity (HCT-116 [6]) was 2.3% and the clearance [7] was 238 mL/min/kg. For the same compound, the concentration at 8 h [8] was 70 nM, the concentration at 4 h [9] was 90 nM and the Vd [10] was 138 L/kg. For the same compound, the TGI (HCT-116 [11]) was 59%, the inhibition in vivo at 15 mg/kg (MIA PaCa-2) was 53.5% and the GI50 (CCRF-CEM) was 4.07 nM. The CC50 (CCRF-CEM; [13]) was > 1000 nM, the TGI (CCRF-CEM; read-out: Log TGI (converted)) was 97.7 nM and the GI50 (EKVX) was 3.31 nM. For the same compound, the CC50 (EKVX; [13]) was > 1000 nM, the TGI (EKVX; read-out: Log TGI (converted)) was 58.9 nM and the GI50 [12] was 5.89 nM. The CC50 [12, 13] was > 1000 nM, the TGI ([12]; read-out: Log TGI (converted)) was 309 nM and the GI50 (SF-295) was 1 nM. For the same compound, the CC50 (SF-295; [13]) was > 1000 nM, the TGI (SF-295; read-out: Log TGI (converted)) was 79.4 nM and the GI50 (SNB-19) was 8.51 nM. For the same compound, the CC50 (SNB-19; [13]) was > 1000 nM, the TGI (SNB-19; read-out: Log TGI (converted)) was > 1000 nM and the GI50 (OVCAR-4) was 4.9 nM. For the same compound, the CC50 (OVCAR-4; [13]) was > 1000 nM, the TGI (OVCAR-4; read-out: Log TGI (converted)) was 87.1 nM and the GI50 (786-0) was 5.25 nM. The CC50 (786-0; [13]) was > 1000 nM, the TGI (786-0; read-out: Log TGI (converted)) was > 1000 nM and the GI50 (A498) was 6.61 nM. The CC50 (A498; [13]) was > 1000 nM, the TGI (A498; read-out: Log TGI (converted)) was 331 nM and the GI50 (ACHN) was 0.407 nM. The CC50 (ACHN; [13]) was > 1000 nM, the TGI (ACHN; read-out: Log TGI (converted)) was 63.1 nM and the GI50 (CAKI-1) was 3.02 nM. For the same compound, the CC50 (CAKI-1; [13]) was > 1000 nM, the TGI (CAKI-1; read-out: Log TGI (converted)) was 40.7 nM and the GI50 (SN12C) was 2.51 nM. For the same compound, the CC50 (SN12C; [13]) was > 1000 nM, the TGI (SN12C; read-out: Log TGI (converted)) was > 1000 nM and the GI50 (PC-3) was 3.09 nM. For the same compound, the CC50 (PC-3; [13]) was > 1000 nM, the TGI (PC-3; read-out: Log TGI (converted)) was 339 nM and the GI50 (DU-145) was 3.71 nM. For the same compound, the CC50 (DU-145; [13]) was > 1000 nM, the TGI (DU-145; read-out: Log TGI (converted)) was > 1000 nM and the GI50 (MCF7) was 4.68 nM. The CC50 (MCF7; [13]) was > 1000 nM, the TGI (MCF7; read-out: Log TGI (converted)) was > 1000 nM and the GI50 (BT-549) was 3.09 nM. The CC50 (BT-549; [13]) was > 1000 nM and the TGI (BT-549; read-out: Log TGI (converted)) was 53.7 nM.
